Laboratory results taken from article PMC12700136 (Journal of medicinal chemistry, 2025).
Where two headings read alike, the source gives them in different places. Values belong to the compound of their own block, whether it stands above or below them.

Tests used:
ClpP [1] = molecular target: T1, ClpP (Homo sapiens, UniProt Q16740); test: Thermal shift assay; format: binding; settings: MDA-MB-468 lysates; for ClpP binding/stabilization by TSA (comparison in words): heated at 67 °C, WB
Summary of the method: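 Test compound at increasing concentrations added to 10 μg MDA-MB-468 lysate, 15 min at 23 °C. Heated 67 °C for 3 min, precipitated 3 min at 23 °C, spun 14,000 rpm, 20 min, 4 °C. Soluble ClpP detected by anti-ClpP immunoblot against unheated and no-compound controls; quantified as mean ± SD of two independent experiments.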

ClpP [2] = molecular target: T1, ClpP; test: Thermal shift assay; format: cell-based; settings: MDA-MB-468 cells treated 30 min
Summary of the method: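 MDA-MB-468 cells seeded at 1 million per well the day before, then exposed to test compound for 30 min at 37 °C. Washed in PBS, scraped into PBS with […] inhibitors, heated 67 °C for 3 min, lysed by freeze–thaw, spun 14,000 rpm 20 min at 4 °C. Soluble ClpP immunoblotted; normalized quantification, mean ± SD of two independent experiments.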

[3] = molecular target: purified human ClpP (hClpP) (Homo sapiens, UniProt Q16740); test: Differential scanning fluorimetry; format: binding; settings: vs DMSO
Summary of the method: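 Human ClpP lacking mitochondrial sequence, expressed in E. coli BL21(DE3) as N-terminal 2x(His6-thrombin)-SUMO-TEV fusion (1 mM IPTG, 4 h, 37 °C), cobalt-resin purified. Protein at 0.5 mg/mL final in 25 mM Tris-HCl pH 7.5 with SYPRO Orange; held 25 °C 2 min, ramped 25–95 °C at 0.05 °C/s. ΔTm versus DMSO; mean ± SD, four independent experiments.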

DAP13 = DAP13 degradation assay; format: cell-based, human; settings: 24 h, MDA-MB-468 cells; for DAP13 degraded: 25 nM; for DAP13 degradation at high concentrations: 100, 150 and 200 nM
MDA-MB-468 cells [4] = test: Seahorse mitochondrial respiration assay; format: cell-based, human; settings: 50 nM for 12, 24 and 48 h
Summary of the method: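 Cells were plated at 250,000 per well and treated for 12, 24 or 48 h. One hour before reading, medium was changed to XF DMEM (1 mM pyruvate, 2 mM glutamine, 10 mM glucose, pH 7.4). The Mito Stress Test used final 1 μM oligomycin, 1 μM FCCP and 0.5 μM antimycin A. OCR was read at baseline and after sequential oligomycin, FCCP and rotenone additions.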

MDA-MB-468 cells [5] = test: Western blot analysis of apoptosis markers; format: cell-based, human; settings: 1 μM, 72 h
Summary of the method: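 MDA-MB-468 cells exposed to vehicle or 1 μM test compound for 72 h. Lysates probed by immunoblot for apoptosis markers including caspase-3. Blots representative of two independent experiments.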

MDA-MB-468 cells [6] = test: Flow-cytometry-based apoptosis detection; format: cell-based, human; settings: 1 μM, 72 h
Summary of the method: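 MDA-MB-468 cells given DMSO or 1 μM test compound for 72 h at 37 °C, 5% CO2. Washed twice in FACS buffer (50 mM PBS, 2 mM EDTA, 2% FBS), stained with fixable viability dye eFluor 780 for 30 min at 4 °C, washed, then analysed by flow cytometry for dead-cell labelling.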

MDA-MB-468 cells [7] = test: Viability assay; format: cell-based, human; settings: for IC50: read-out: IC50 (viability)
Summary of the method: (§1)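 Cells (DMEM/F12 + GlutaMax, 10% FBS, 1% pen-strep) seeded at 5,000 per well 24 h before dosing, in quadruplicate. Medium replaced with test compound-containing medium for 72 h. Viability read after 3 h AlamarBlue incubation by colorimetric change, normalized to vehicle control. IC50 from curves; mean ± SD of three independent experiments.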

MDA-MB-231 cells = test: Viability assay; format: cell-based, human; settings: MDA-MB-231, 72 h; for IC50: read-out: IC50 (viability)
Summary of the method: as §1

SK-BR-3 cells = test: Viability assay; format: cell-based, human; settings: SK-BR-3, 72 h; for IC50: read-out: IC50 (viability)
Summary of the method: as §1

MCF-7 cells = test: Viability assay; format: cell-based, human; settings: for IC50: read-out: IC50 (viability)
Summary of the method: as §1

BT-474 cells = test: Viability assay; format: cell-based, human; settings: BT-474, 72 h; for IC50: read-out: IC50 (viability)
Summary of the method: as §1

[8] = test system: ONC212-resistant MDA-MB-468 cells; test: Viability assay; format: cell-based, human; settings: for IC50: read-out: IC50 (viability); for increase in the IC50 value, resistant vs wild-type cells: ONC212-resistant vs wild-type MDA-MB-468, 72 h
Summary of the method: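 Resistant MDA-MB-468 line selected by continuous 50 nM reference ClpP agonist, medium changed every 3 days. Cells expanded drug-free and re-exposed over several cycles until growth exceeded death. Wild-type and resistant cells seeded at 5,000 per well, quadruplicate, and dosed 72 h. AlamarBlue read after 3 h, normalized to vehicle; mean ± SD, three independent experiments.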

[9] = Mouse pharmacokinetic study; format: in vivo; settings: Swiss albino mice, single IP administration, 50 mg/kg
Summary of the method: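 Three male Swiss Albino mice received a single intraperitoneal dose in 100% v/v normal saline. About 60 μL of blood was drawn at 0.5, 2 and 8 h. Plasma was stored at −70 °C until a fit-for-purpose LC-MS/MS assay. Concentrations are the average of the 3 mice, with ± SEM.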

cancer cells = settings: cited from earlier work

T1 sequence (Q16740 57-277): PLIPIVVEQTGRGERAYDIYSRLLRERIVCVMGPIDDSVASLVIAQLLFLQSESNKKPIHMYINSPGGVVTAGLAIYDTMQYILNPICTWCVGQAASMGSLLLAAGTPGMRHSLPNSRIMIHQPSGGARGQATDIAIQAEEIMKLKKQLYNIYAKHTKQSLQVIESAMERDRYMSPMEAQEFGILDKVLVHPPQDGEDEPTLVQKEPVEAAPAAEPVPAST
purified human ClpP (hClpP), sequence (Q16740 57-277): as above

SMILES: NCCCCCc1cc(C(F)(F)F)ccc1CN1C(=O)C2=C(CCN(Cc3ccccc3)C2)N2CCN=C12 [Compound 1, 4-(2-(5-Aminopentyl)-4-(trifluoromethyl)benzyl)-7-benzyl-2,4,6,7,8,9-hexahydroimidazo[1,2-a]pyrido[3,4-e]pyrimidin-5(1H)-one]
- ClpP binding/stabilization by TSA (comparison in words) (ClpP [1]): marginally improved binding to ClpP compared to ONC212

- improvement in ClpP binding compared to ONC212 and compound 1 (ClpP [1]; TSA): approximately 2 fold
SMILES: N#Cc1cccc(CN2CCC3=C(C2)C(=O)N(Cc2ccc(C(F)(F)F)cc2CCCCCN)C2=NCCN23)c1 [Compound 2, 3-((4-(2-(5-Aminopentyl)-4-(trifluoromethyl)benzyl)-5-oxo-1,2,4,5,8,9-hexahydroimidazo[1,2-a]pyrido[3,4-e]pyrimidin-7(6H)-yl)methyl)benzonitrile]

- ClpP binding/stabilization by TSA (comparison in words) (ClpP [1]): weaker ClpP binding
SMILES: NCCCCCc1cc(F)ccc1CN1C(=O)C2=C(CCN(Cc3ccccc3)C2)N2CCN=C12 [Compound 3, 4-(2-(5-Aminopentyl)-4-fluorobenzyl)-7-benzyl-2,4,6,7,8,9-hexahydroimidazo[1,2-a]pyrido[3,4-e]pyrimidin-5(1H)-one]

- ClpP binding/stabilization by TSA (comparison in words) (ClpP [1]): much reduced binding to ClpP
SMILES: CC(=O)NCCCCCc1cc(C(F)(F)F)ccc1CN1C(=O)C2=C(CCN(Cc3ccccc3)C2)N2CCN=C12 [Compound 5, N-(5-(2-((7-Benzyl-5-oxo-1,2,6,7,8,9-hexahydroimidazo[1,2-a]pyrido[3,4-e]pyrimidin-4(5H)-yl)methyl)-5-(trifluoromethyl)-phenyl)pentyl)acetamide]

- ClpP binding/stabilization by TSA (comparison in words) (ClpP [1]): much reduced binding to ClpP
SMILES: CC(=O)NCCCCCc1cc(C(F)(F)F)ccc1CN1C(=O)C2=C(CCN(Cc3cccc(C#N)c3)C2)N2CCN=C12 [Compound 6, N-(5-(2-((7-(3-Cyanobenzyl)-5-oxo-1,2,6,7,8,9-hexahydroimidazo[1,2-a]pyrido[3,4-e]pyrimidin-4(5H)-yl)-methyl)-5-(trifluoromethyl)phenyl)pentyl)acetamide]

SMILES: CN(C)CCCCCc1cc(C(F)(F)F)ccc1CN1C(=O)C2=C(CCN(Cc3cccc(C#N)c3)C2)N2CCN=C12 [Compound 7, 3-((4-(2-(5-(Dimethylamino)pentyl)-4-(trifluoromethyl)-benzyl)-5-oxo-1,2,4,5,8,9-hexahydroimidazo[1,2-a]pyrido[3,4-e]pyrimidin-7(6H)-yl)methyl)benzonitrile]
- ClpP binding/stabilization by TSA (comparison in words) (ClpP [1]): recovered to the same level as that of compound 2

SMILES: CNC(=O)CN(C)CCCCCc1cc(C(F)(F)F)ccc1CN1C(=O)C2=C(CCN(Cc3cccc(C#N)c3)C2)N2CCN=C12 [Compound 8, 2-((5-(2-((7-(3-Cyanobenzyl)-5-oxo-1,2,6,7,8,9-hexahydroimidazo[1,2-a]pyrido[3,4-e]pyrimidin-4(5H)-yl)-methyl)-5-(trifluoromethyl)phenyl)pentyl)(methyl)amino)-N-methylacetamide]
- ClpP binding/stabilization by TSA (comparison in words) (ClpP [1]): recovered to the same level as that of compound 2

SMILES: N#Cc1cccc(CN2CCC3=C(C2)C(=O)N(Cc2ccc(C(F)(F)F)cc2OCCN)C2=NCCN23)c1 [Compound 9, 3-((4-(2-(2-Aminoethoxy)-4-(trifluoromethyl)benzyl)-5-oxo-1,2,4,5,8,9-hexahydroimidazo[1,2-a]pyrido[3,4-e]pyrimidin-7(6H)-yl)methyl)benzonitrile]
- concentration at which ClpP was stabilized (TSA) (ClpP [1]): 0.313 µM
- ClpP binding/stabilization by TSA (comparison in words) (ClpP [1]): superior stabilization of ClpP
- concentration at which ClpP was stabilized (TSA in live cells) (ClpP [2]): 0.08 µM
- thermal shift of purified hClpP (DSF) [3]: very significant thermal shift
- DAP13 degraded (DAP13): more than 50%
- DAP13 degradation at high concentrations (DAP13): degraded DAP13
- effect on basal respiration, ATP generation and maximal respiration (MDA-MB-468 cells [4]): reduced basal respiration, ATP generation and maximal respiration at all time points tested
- cleaved caspase 3 and cleaved PARP levels (MDA-MB-468 cells [5]): increased the cleaved caspase 3 and cleaved PARP levels
- protein levels of full-length caspase 3 and PARP (MDA-MB-468 cells [5]): reduction
- late-stage apoptosis (eFluor 780) (MDA-MB-468 cells [6]): effectively induced late-stage apoptosis
- IC50 (MDA-MB-468 cells [7]; Homo sapiens, MDA-MB-468, 72 h): 10.6 nM
- fold improvement of IC50 vs ONC212 (MDA-MB-468 cells [7]; MDA-MB-468, 72 h): approximately 3.5 fold
- IC50 (MDA-MB-231 cells; Homo sapiens): 13.9 nM
- fold improvement of IC50 vs ONC212 (MDA-MB-231 cells): approximately 3.5 fold
- IC50 (SK-BR-3 cells; Homo sapiens): 11.5 nM
- fold improvement of IC50 vs ONC212 (SK-BR-3 cells): approximately 10 fold
- IC50 (MCF-7 cells; Homo sapiens, MCF7, 72 h): 7 nM
- fold improvement of IC50 vs ONC212 (MCF-7 cells; MCF-7, 72 h): approximately 9 fold
- fold improvement of IC50 vs ONC212 (BT-474 cells): approximately 4 fold
- IC50 (BT-474 cells; Homo sapiens): 8 nM
- IC50 ([8]; Homo sapiens, MDA-MB-468, 72 h): 27.7 nM
- increase in the IC50 value, resistant vs wild-type cells [8]: 2.6 fold
- bioavailability (plasma concentrations) [9]: bioavailable in mice via IP injection
- tolerability [9]: well tolerated

SMILES: CC(=O)NCCOc1cc(C(F)(F)F)ccc1CN1C(=O)C2=C(CCN(Cc3cccc(C#N)c3)C2)N2CCN=C12 [Compound 10, N-(2-(2-((7-(3-Cyanobenzyl)-5-oxo-1,2,6,7,8,9-hexahydroimidazo[1,2-a]pyrido[3,4-e]pyrimidin-4(5H)-yl)-methyl)-5-(trifluoromethyl)phenoxy)ethyl)acetamide]
- ClpP binding/stabilization by TSA (comparison in words) (ClpP [1]): decreased ClpP binding compared to 9 but similar to ONC212

SMILES: Cc1ccccc1CN1C(=O)C2=C(CCN(Cc3ccccc3)C2)N2CCN=C12 [ONC201]
- concentrations required to significantly affect cancer cell survival (cancer cells): micromolar range

- concentration at which ClpP was stabilized (TSA) (ClpP [1]): ≥ 2.5 µM
- concentration at which ClpP was stabilized (TSA in live cells) (ClpP [2]): 0.63 µM
- thermal shift of purified hClpP (DSF) [3]: very significant thermal shift
- IC50 (MDA-MB-468 cells [7]; MDA-MB-468 (wild-type), 72 h): 35.2 nM
- IC50 (MDA-MB-231 cells): 50.5 nM
- IC50 (SK-BR-3 cells): 115 nM
- IC50 (MCF-7 cells; MCF-7, 72 h): 63.7 nM
- IC50 (BT-474 cells): 32.7 nM
- increase in the IC50 value, resistant vs wild-type cells [8]: approximately 10 fold
- IC50 ([8]; ONC212-resistant MDA-MB-468, 72 h): 351 nM
SMILES: O=C1C2=C(CCN(Cc3ccccc3)C2)N2CCN=C2N1Cc1ccc(C(F)(F)F)cc1 [ONC212, reference compound]
- DAP13 degraded (DAP13): did not significantly degrade DAP13
- DAP13 degradation at high concentrations (DAP13): degraded DAP13
- effect on basal respiration, ATP generation and maximal respiration (MDA-MB-468 cells [4]): significantly affected these mitochondrial functions only at 48 h
- protein levels of full-length caspase 3 and PARP (MDA-MB-468 cells [5]): reduction
- late-stage apoptosis (eFluor 780) (MDA-MB-468 cells [6]): effectively induced late-stage apoptosis
